In one data set the target is T1, Ornithine decarboxylase (Rattus norvegicus, UniProt P09057).
T1 sequence (P09057 whole entry): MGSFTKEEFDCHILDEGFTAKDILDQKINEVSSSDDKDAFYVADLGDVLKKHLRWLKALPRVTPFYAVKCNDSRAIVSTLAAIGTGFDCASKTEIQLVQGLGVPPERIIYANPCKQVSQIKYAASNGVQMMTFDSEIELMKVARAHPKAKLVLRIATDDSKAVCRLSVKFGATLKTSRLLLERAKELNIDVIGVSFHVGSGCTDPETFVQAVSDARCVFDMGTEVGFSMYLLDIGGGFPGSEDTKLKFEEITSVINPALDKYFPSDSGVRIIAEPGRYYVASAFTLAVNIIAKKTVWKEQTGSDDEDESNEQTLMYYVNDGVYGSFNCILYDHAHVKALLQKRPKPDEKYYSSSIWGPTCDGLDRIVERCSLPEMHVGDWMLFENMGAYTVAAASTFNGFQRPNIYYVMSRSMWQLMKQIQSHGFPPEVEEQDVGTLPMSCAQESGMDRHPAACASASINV
As to the kind of experiment: In vitro inhibition against ornithine decarboxylase. Put shortly:
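Time-dependent inactivation of partially purified rat liver ODC (thioacetamide-induced, acid treatment at pH 4.6). Enzyme incubated at 37 °C in 30 mM phosphate pH 7.1, 5 mM DTT and 0.1 mM pyridoxal phosphate with varied inhibitor concentrations. Aliquots were assayed at intervals. Half-inactivation times were plotted against 1/[I] (Kitz–Wilson, least-squares fit) to give apparent K_I and τ1/2.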

Data set [1] addresses ornithine decarboxylase (Rattus norvegicus) (UniProt P09057). As to the kind of experiment: Time of half-inactivation of ornithine decarboxylase extrapolated to infinite inhibitor concentration was determined. To be noted: in vitro.
A short description of data set [2]: In vitro inhibition against rat aorta semicarbazide-sensitive amine oxidase. The class given is tissue-based.
Data set [3] deals with T2, S-adenosylmethionine decarboxylase proenzyme (Homo sapiens) (UniProt P17707).
T2 sequence (whole entry): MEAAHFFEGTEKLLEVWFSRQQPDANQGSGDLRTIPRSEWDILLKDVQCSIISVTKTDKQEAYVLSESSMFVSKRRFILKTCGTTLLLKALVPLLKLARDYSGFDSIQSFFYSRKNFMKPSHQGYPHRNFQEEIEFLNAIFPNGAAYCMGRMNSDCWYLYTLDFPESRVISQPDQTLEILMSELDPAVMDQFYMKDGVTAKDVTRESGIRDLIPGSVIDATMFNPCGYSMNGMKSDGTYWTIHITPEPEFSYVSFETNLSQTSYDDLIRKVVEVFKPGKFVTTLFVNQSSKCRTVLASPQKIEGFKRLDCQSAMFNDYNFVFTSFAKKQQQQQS

The molecule `C#C[C@@H](N)CC[C@H](C)N` displayed a Ki on Ornithine decarboxylase of 3000 nM. Also, in data set [1], the half-inactivation time is 1.7 min.

Take `NCCCC(N)(CF)C(=O)O` (stereo unspecified): the Ki at Ornithine decarboxylase worked out at 2700 nM. In data set [1], the half-inactivation time was 2.6 min.

As to `C#CC(N)CC(F)(F)CN` (stereo unspecified), the Ki in data set [2] amounted to 100 nM.

Regarding `NCCCCN`, the Ka in data set [3] turned out to be 16 µM.

The term Ki denotes a dissociation constant, usually derived from enzyme kinetics or from competition with a known ligand.

The record behind these values is ChEMBL document CHEMBL1124320, “2,2-Difluoro-5-hexyne-1,4-diamine: a potent enzyme-activated inhibitor of ornithine decarboxylase” (J Med Chem, 1989).
